Results on four compounds are retold here after PMC5536102 (Biochemistry, 2017).

The target in one test is purified human αIIbβ3 (Homo sapiens, UniProt P05106+P08514). It counts as binding. The following applies: for average binding affinity constant (Kb), Kb = kon/koff: two-dimensional affinity calculated from kon and koff, Mn2+-activated αIIbβ3. In short, it runs like this:
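Peptides covalently coupled to amine-functionalized latex beads. Purified human αIIbβ3, Mn2+-activated, immobilized for 2 h at 4 °C on glutaraldehyde-activated, polyacrylamide-coated 5-μm silica pedestals. At room temperature, the laser-trapped bead oscillated at 10 Hz (0.8 μm peak-to-peak, 2000 pN/s) against the pedestal for set contact times T. Binding probability versus T was fitted kinetically; αIIbβ3 density ~3000 molecules/μm² gave kon; Kb = 1/Kd = kon/koff.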

The target of test [1] is integrin αIIbβ3 headpiece (Homo sapiens) (UniProt P08514). The following applies: cited from earlier work.
In the next test the test system is αIIbβ3. The following applies: based on a theoretical model; ref 49 (Dutta et al.); cited from earlier work.

Residues, ends and D or L forms follow the SMILES beside them.

Sequence of fibrinogen (P02671 36-866): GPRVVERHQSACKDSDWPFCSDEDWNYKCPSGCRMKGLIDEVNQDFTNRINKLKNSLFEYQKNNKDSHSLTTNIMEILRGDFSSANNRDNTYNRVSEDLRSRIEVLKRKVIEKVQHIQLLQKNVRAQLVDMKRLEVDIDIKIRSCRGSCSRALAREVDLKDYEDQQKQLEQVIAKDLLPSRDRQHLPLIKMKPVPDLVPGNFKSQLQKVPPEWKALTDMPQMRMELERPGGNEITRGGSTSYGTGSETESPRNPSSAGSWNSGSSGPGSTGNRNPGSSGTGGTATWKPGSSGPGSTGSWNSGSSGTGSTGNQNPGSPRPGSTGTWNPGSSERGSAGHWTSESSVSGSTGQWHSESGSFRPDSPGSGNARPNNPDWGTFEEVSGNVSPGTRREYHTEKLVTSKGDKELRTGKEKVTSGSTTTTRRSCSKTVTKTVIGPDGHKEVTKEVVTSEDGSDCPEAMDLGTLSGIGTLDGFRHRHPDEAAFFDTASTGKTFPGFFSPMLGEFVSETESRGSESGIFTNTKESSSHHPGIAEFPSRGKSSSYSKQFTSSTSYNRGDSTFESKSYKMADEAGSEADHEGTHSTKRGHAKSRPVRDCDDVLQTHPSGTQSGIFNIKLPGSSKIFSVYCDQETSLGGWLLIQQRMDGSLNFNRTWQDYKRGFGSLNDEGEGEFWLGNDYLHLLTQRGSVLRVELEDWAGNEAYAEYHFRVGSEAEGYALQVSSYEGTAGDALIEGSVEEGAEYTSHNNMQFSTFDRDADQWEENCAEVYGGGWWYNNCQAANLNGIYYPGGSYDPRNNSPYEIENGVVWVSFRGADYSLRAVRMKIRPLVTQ
Sequence of fibrinogen (P02675 45-491, further chain): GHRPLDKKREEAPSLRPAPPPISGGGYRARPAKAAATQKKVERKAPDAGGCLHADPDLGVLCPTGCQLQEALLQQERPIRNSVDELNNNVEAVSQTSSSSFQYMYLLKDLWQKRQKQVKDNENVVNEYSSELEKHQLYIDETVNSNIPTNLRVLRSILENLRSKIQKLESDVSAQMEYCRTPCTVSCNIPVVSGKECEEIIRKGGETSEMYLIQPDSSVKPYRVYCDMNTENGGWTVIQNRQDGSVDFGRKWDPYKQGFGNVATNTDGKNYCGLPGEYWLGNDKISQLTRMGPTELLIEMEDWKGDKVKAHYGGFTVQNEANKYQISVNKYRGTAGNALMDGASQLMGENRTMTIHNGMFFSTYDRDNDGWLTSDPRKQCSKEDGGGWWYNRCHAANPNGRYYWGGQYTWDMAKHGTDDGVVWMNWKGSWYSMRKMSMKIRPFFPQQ
Sequence of fibrinogen (P02679 27-453, further chain): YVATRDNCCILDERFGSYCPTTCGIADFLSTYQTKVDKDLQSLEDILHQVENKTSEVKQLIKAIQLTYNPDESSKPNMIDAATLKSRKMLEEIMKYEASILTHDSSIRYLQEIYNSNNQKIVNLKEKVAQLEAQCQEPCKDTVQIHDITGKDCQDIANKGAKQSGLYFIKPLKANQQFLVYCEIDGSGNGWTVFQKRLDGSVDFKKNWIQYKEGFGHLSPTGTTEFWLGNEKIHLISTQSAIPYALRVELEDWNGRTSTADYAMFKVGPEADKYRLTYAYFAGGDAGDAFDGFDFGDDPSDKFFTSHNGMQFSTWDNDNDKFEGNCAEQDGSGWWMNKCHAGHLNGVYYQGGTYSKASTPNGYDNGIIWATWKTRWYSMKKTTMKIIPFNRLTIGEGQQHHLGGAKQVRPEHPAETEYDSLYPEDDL

With `CC(C)C[C@H](NC(=O)[C@H](Cc1c[nH]cn1)NC(=O)[C@@H](N)Cc1c[nH]cn1)C(=O)NCC(=O)NCC(=O)N[C@@H](C)C(=O)N[C@@H](CCCCN)C(=O)N[C@@H](CCC(N)=O)C(=O)N[C@@H](C)C(=O)NCC(=O)N[C@@H](CC(=O)O)C(=O)N[C@H](C(=O)O)C(C)C` [γC-12, His-His-Leu-Gly-Gly-Ala-Lys-Gln-Ala-Gly-Asp-Val] (H-HHLGGAKQAGDV-OH), on purified human αIIbβ3 (pH 7.4, read-out: average unbinding rate constant koff), the koff came out at 2.05 ± 0.59 s⁻¹. For the same compound, the “average binding affinity constant (Kb), Kb = kon/koff” value on purified human αIIbβ3 is “(1.22 ± 0.61) × 10^12 cm^2/mol”.
On to fibrinogen (from UniProt P02671), for which the Kd in test [1] was 0.1 µM.
“cyclo (S,S)-L-lysyl-L-tyrosyl-glycyl-L-cystinyl-L-homoarginyl-glycyl-L-aspartyl-L-trytopanyl-L-prolyl-L-cystine [cHarGD]”: the dissociation energy in the test with αIIbβ3 was 7 to 9 kcal/mol.
In the case of “cyclo[Arg-Gly-Asp-D-Phe-Lys(Cys)] (head to tail) [cRGDFK]”, the “average binding affinity constant (Kb), Kb = kon/koff” value on purified human αIIbβ3 was “(1.96 ± 0.65) × 10^12 cm^2/mol”.

The koff is a measure of how fast the partners let go of each other. One may read the Kd as the free concentration of one partner at which half of the binding sites on the other are occupied at equilibrium, for simple one-to-one binding.
